The text below walks through data of PubChem BioAssay AID617 (SRMLSC, 2007).

What is called IC50 is the concentration that gives 50% inhibition.

This experiment has as its system E. coli BW25113 ΔtolC growth inhibition, OD615. The experiment is described as follows: E. coli ΔtolC antibacterial growth inhibition – strain BW25113 ΔtolC::kan, dose response (AID 617).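 Further: growth read after 20 h at 37 °C with compound.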 Summed up: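 Test system: E. coli BW25113 ΔtolC::kan bacteria | Amount: 1:1000 diluted subculture inoculum | Medium: LB plus kanamycin | Timing: 20 h exposure at 37 °C | Signal: Absorbance at 615 nm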
In the case of `Cc1cccc(NC(=O)c2cc3n(n2)C(C(F)(F)F)CC(c2ccc4c(c2)OCO4)N3)c1` (stereo unspecified), the IC50 is 6.87 µM. Consider `Cc1ccc(-c2nnn(CC(=O)N(Cc3ccco3)C(C(=O)NC(C)(C)C)c3cccs3)n2)o1` (stereo unspecified), for which the 50% inhibitory concentration (IC50) is 23.3 µM. Regarding `CN(Cc1ccccc1)C(=O)CSc1nc2ccccc2c(=O)n1Cc1ccco1`, the IC50 was 10.7 µM. For the molecule `CCCn1c(SCC(=O)Nc2ccccc2N2CCCCC2)nc2c1c(=O)n(C)c(=O)n2C`, the half-maximal inhibitory concentration (IC50) was 11.7 µM. The same measure for `C=C(C)COc1ccc(-c2n[nH]c(C)c2-c2ccccc2OC)c(O)c1`: 13.6 µM; for `CCSc1nnc(NC(=O)CSc2nccn2-c2cccc(C)c2C)s1`: 5.29 µM.

For `Cc1ccc(Cl)cc1N1CCN(C(=O)c2ccc(NS(=O)(=O)c3c(C)noc3C)cc2)CC1`, the concentration for half-maximal inhibition (IC50) is 29.4 µM. For `Oc1ccc2c(c1)oc1cc(O)ccc12`, the IC50 is 16.6 µM. On to `O=C(COC(=O)c1ccc(Oc2ccccc2)cc1)Nc1nnc(-c2ccccc2)o1`, for which the IC50 is 0.96 µM. Take `CC1CCCC(C)N1C(=O)CN1CCN(c2nc(-c3ccc(F)cc3)cs2)CC1` (stereo unspecified): the half-maximal inhibitory concentration (IC50) was 12 µM. For `N#Cc1nc(COc2ccc(F)cc2)oc1N1CCN(Cc2ccccc2)CC1`, the IC50 is 14.4 µM. For `Clc1cccc(-c2nc3nc4ccccc4nc3n2Cc2ccco2)c1`, the IC50 is 15 µM. For the molecule `CCOc1ccc(S(=O)(=O)Nc2cc(Cl)ccc2O)cc1`, the IC50 was 9.22 µM. As to `CCCc1nc2sc3ccccc3c(=O)c2c(=O)n1Cc1ccco1`, the IC50 was 5.73 µM. With `CSc1ncc(Cl)c(C(=O)C(C#N)c2nc3c(C)cc(C)cc3c(=O)[nH]2)n1` (stereo unspecified) the figure was 3.28 µM; with `Oc1ccc(Cl)cc1-c1cc(-c2ccccc2)n[nH]1`, 6.46 µM; with `CCOc1cc(S(=O)(=O)N2CCN(Cc3ccccc3)CC2)ccc1Br`, 19.3 µM.

For `Cc1ccc(N(CC(=O)Nc2cccc(C)c2)S(=O)(=O)c2cccc3nonc23)cc1`, the IC50 was 37 µM. On to `c1ccc(-c2noc(-c3cccc4ccccc34)n2)cc1`, for which the IC50 is 101 µM. With `c1ccc(-c2nc(NCc3ccco3)c3ccccc3n2)nc1`, the 50% inhibitory concentration (IC50) is 5.54 µM. For `CC1Cc2cc(-c3csc(NC(=O)Cc4cccs4)n3)ccc2N1S(C)(=O)=O` (stereo unspecified), the IC50 is 15.3 µM. For `CC(C)(C)n1nnnc1C(c1cccs1)N1CCCc2ccccc21` (stereo unspecified), the half-maximal inhibitory concentration (IC50) was 13.6 µM. Regarding `Cc1cc(NC(=O)C2CCCCC2)nc2c1c(=O)oc1ccccc12`, the half-inhibitory concentration (IC50) is 11.5 µM. Consider `COc1ccc(-c2[nH]ncc2-c2cnn(-c3ccccc3)c2)c(O)c1`, for which the IC50 is 12.5 µM.

As for `CCCOC(=O)c1ccc(Oc2c(-c3ccc(O)cc3O)n[nH]c2C)cc1`, the half-maximal inhibitory concentration (IC50) was 3.26 µM. The same measure for `CN(c1ccccc1C(=O)Nc1ccc(S(=O)(=O)N2CCCCC2)cc1)S(C)(=O)=O`: 7.39 µM; for `COc1ccc(OC)c(C(=O)COC(=O)c2cc(C)oc2C)c1`: 25.1 µM. Turning to `CCCn1c(=O)c(C(=O)Nc2nnc(C)s2)c(O)c2ccccc21`, the IC50 was 12 µM.

As to `CCOC(=O)C1CN(c2cc3c(cc2F)c(=O)c(C(=O)O)cn3CC)OC1C(=O)OCC` (stereo unspecified), the IC50 was 0.81 µM. `COc1ccccc1OCC(=O)N(Cc1nc(-c2ccccc2)no1)C1CCCCC1`: the IC50 is 12.7 µM. As for `O=S(=O)(Nc1nc2ccccc2nc1NCc1ccco1)c1ccccc1`, the half-inhibitory concentration (IC50) is 8.89 µM. For `COc1ccc(-c2noc(CN3CCC(Cc4ccccc4)CC3)n2)cc1`, the IC50 was 17.2 µM.

Turning to `Oc1c(CN2CCc3ccccc3C2)cc(Cl)c2cccnc12`, the IC50 is 8.71 µM. Regarding `CCOc1cc(-c2c(C#N)c(N)nc3c2CCCC3C)ccc1O` (stereo unspecified), the IC50 is 6.26 µM. The same measure for `COC(=O)c1c(NC(=O)CCc2ccc(C)o2)sc(C)c1C`: 26.8 µM; for `CC(C)Sc1nc(NCc2ccco2)c2c3c(sc2n1)COC(C)(C)C3`: 20.6 µM; for `O=C(N1CCN(c2ccccn2)CC1)N1c2ccccc2Sc2ccccc21`: 19.4 µM. Turning to `Cc1cc(N2C3CCC2CC(O)(c2ccc(F)cc2)C3)nc(-c2ccccc2)n1` (stereo unspecified), the IC50 is 7.11 µM. For `CC(C)c1ccc(Nc2nc(NCc3ccco3)nc(N3CCOCC3)n2)cc1`, the IC50 was 17.5 µM. For the molecule `Cc1ccc(Cl)cc1N1CCN(Cc2nnnn2Cc2ccco2)CC1`, the IC50 was 17.6 µM. With `c1ccc(CSc2nnc(-c3ccco3)n2Cc2ccccc2)cc1` the figure was 13.8 µM.

Regarding `CCC(Oc1ccccc1)C(=O)Nc1ccc(-c2nnc(-c3ccco3)o2)cc1` (stereo unspecified), the IC50 was 18.2 µM.

Consider `CCSc1nnc(NC(=O)c2nc(-c3ccccc3)n(-c3ccccc3)n2)s1`, for which the 50% inhibitory concentration (IC50) is 2.23 µM. As for `Cc1cccc(N(C)C(=O)c2cc3cc4ccc(C)cc4nc3o2)c1`, the half-maximal inhibitory concentration (IC50) was 23.9 µM. For the molecule `CCOc1ccc2nc(NC(=O)CN3CCC(n4nnc5cc(F)ccc54)CC3)sc2c1`, the half-maximal inhibitory concentration (IC50) was 15.4 µM. Take `O=C(Nc1ccc(Cl)cc1)N(Cc1cccs1)Cc1cccs1`: the IC50 is 10.7 µM. Turning to `C=CCn1cc(C(=O)NCc2ccco2)c(=O)c2cc(S(=O)(=O)N3CCCCCC3)ccc21`, the IC50 was 16.1 µM. Regarding `O=c1[nH]c(NCCCO)nc2c1C1(CCCC1)Cc1ccccc1-2`, the 50% inhibitory concentration (IC50) is 8.77 µM. With `COC(=O)c1c(NC(=O)Cc2cccs2)sc2c1CCCC2`, the 50% inhibitory concentration (IC50) is 8.83 µM. With `CC(C)N(Cc1nc(-c2ccc(Cl)cc2)no1)C(=O)c1cccs1` the figure was 18.9 µM; with `c1ccc(CCc2ccccc2-c2nc(-c3cccnc3)no2)cc1`, 11.9 µM. On to `O=c1c2c(nc3n1CCCCC3)-c1ccccc1CC21CCCC1`, for which the IC50 is 14.1 µM. The same measure for `O=C(Nc1ccn(Cc2ccc(Cl)cc2)n1)c1ccc2c(c1)OCO2`: 7.31 µM. In the case of `CCCCn1c(=O)n(Cc2cccc(F)c2)c(=O)c2c1ncn2Cc1ccco1`, the concentration for half-maximal inhibition (IC50) is 14.8 µM. In the case of `CCCCCCN=C(CC)c1c(O)n(CCCC)c(=O)[nH]c1=O`, the IC50 is 11.8 µM. In the case of `O=C(CCSc1nc(-c2ccco2)cc(C(F)(F)F)n1)N1CCCc2ccccc21`, the IC50 was 9.2 µM. With `CCn1c(SCC(=O)Nc2nc(-c3ccccc3)cs2)nnc1-c1ccccc1O` the figure was 6.69 µM. With `O=C(c1ccc(COc2ccccc2Br)o1)N1CCCCCC1`, the IC50 was 98.8 µM. For the molecule `CC(C)OCCCNc1ncnc2c1[nH]c1ccccc12`, the IC50 was 5.88 µM. Take `CCOC(=O)C1Cn2c(nc3c(c2=O)C(C)(CC)Cc2ccccc2-3)S1` (stereo unspecified): the IC50 was 24.2 µM. Take `CC(C)COC(=O)NCCOC(=O)Nc1cccc(Cl)c1`: the half-maximal inhibitory concentration (IC50) is 19.6 µM. The same measure for `O=c1cc(O)c2c(=O)n3c4c(cccc4c2o1)CCC3`: 2.82 µM; for `COc1ccc(Cl)cc1N1CCN(CCNC(=O)Nc2ccccc2C)CC1`: 43.7 µM; for `COc1ccc(-c2nnc(NC(=O)c3ccc(S(=O)(=O)N4CCc5ccccc5C4)cc3)o2)cc1`: 0.22 µM.

For `CCCCCn1c(N2CCC(Cc3ccccc3)CC2)nc2c1c(=O)[nH]c(=O)n2C`, the IC50 was 6.18 µM.

`COc1ccc(-c2noc(C)c2-c2ccc3ccccc3n2)c(O)c1`: the half-inhibitory concentration (IC50) was 8.91 µM.

Take `Fc1cccc(Cl)c1Cn1nnc(-c2ccc3c(c2)OCO3)n1`: the IC50 was 20.3 µM. Consider `CCOC(=O)C1CCN(C(c2cccnc2)c2c(NC(=O)c3ccco3)sc(C)c2C)CC1` (stereo unspecified), for which the concentration for half-maximal inhibition (IC50) is 13.6 µM. The same measure for `COc1ccc(-n2c(C)cc(C(=O)COC(=O)Cn3cnc4ccccc43)c2C)cc1`: 3.33 µM; for `Clc1ccc(OCCCc2nc(-c3cccnc3)no2)c(Cl)c1`: 17.2 µM; for `CCOC(=O)Cc1nnc2c(Nc3ccc(Cl)cc3)nc3nonc3n12`: 3.75 µM. For the molecule `Cc1ccc(Cl)cc1NC(=O)CC(O)(C(F)(F)F)C(F)(F)F`, the IC50 was 3.77 µM. As for `Cc1ccc(O)c(-c2cc3ccccc3[nH]2)c1`, the IC50 was 11.7 µM. On to `COC(=O)CNS(=O)(=O)c1ccc(Cc2ccc(S(=O)(=O)NCC(=O)OC)cc2)cc1`, for which the IC50 was 1.29 µM. The same measure for `CC1=C(C(=O)OC2CCCCCCC2)C(c2cccc(O)c2)NC(=O)N1` (stereo unspecified): 12.3 µM; for `COC(=O)c1ccc(OC)c(CSc2nnc(COc3ccccc3)o2)c1`: 23.1 µM; for `Cc1nc2c(C(=O)NCc3ccc4c(c3)OCO4)c[nH]n2c(=O)c1Cc1ccccc1F`: 2.6 µM. As for `Cc1cc(C)n(-c2nc(SCC(=O)N3CCCC3)c3c4c(sc3n2)CCCC4)n1`, the half-inhibitory concentration (IC50) is 23.9 µM. As to `CCN(C1CCCCC1)S(=O)(=O)c1ccc(OC)c(C)c1`, the IC50 was 16.9 µM. With `Cc1ccc(C)c(SCC(=O)Nc2nnc(-c3ccccc3)o2)c1` the figure was 4.69 µM; with `CCn1cc(C(=O)O)c(=O)c2cc(F)c(N3CCN(C(=O)Nc4ccccc4)CC3)cc21`, less than 0.2 µM; with `CC(C)OCCCNc1ncnc2c1[nH]c1ccc(F)cc12`, 7.21 µM. Turning to `O=C1NC(Nc2nc3ccccc3s2)(C(F)(F)F)C(=O)N1C1CCCCC1` (stereo unspecified), the IC50 was 5.74 µM.

With `c1csc(-c2nc3nc4ccccc4nc3n2Cc2ccc3c(c2)OCO3)c1`, the concentration for half-maximal inhibition (IC50) was 9.62 µM. For `CCCCNC(=O)c1sc(=S)n2c1[nH]c(=O)c1ccccc12`, the IC50 is 0.54 µM. With `Cc1oc2c(CN3CCOCC3)c(O)ccc2c(=O)c1-c1ccc(Br)cc1` the figure was 2.83 µM; with `Cc1nc(N2CCN(Cc3ccc4c(c3)OCO4)CC2)c2oc3ccccc3c2n1`, 11.6 µM. For `COc1cc(S(=O)(=O)N2CCC(O)(c3cccc(C(F)(F)F)c3)CC2)ccc1-n1cnnn1`, the IC50 is 11.1 µM.

Consider `Cc1cc(C)c(C#N)c(N2CCN(CCOc3ccc(Cl)cc3)CC2)n1`, for which the IC50 was 10.4 µM. Turning to `CC(C)c1nnc(NC(=O)c2c(O)c3cccc4c3n(c2=O)CC4)s1`, the IC50 was 34.7 µM. For `Cc1cc(N2CCCCCC2)nc(-c2ccccc2O)n1`, the IC50 is 13.6 µM. With `COC(=O)c1sccc1NC(=O)c1cc2c(s1)CCCC2`, the half-inhibitory concentration (IC50) was 4.95 µM.

`COC(=O)C1=C(CSc2nc3ccccc3o2)NC(=O)NC1c1cc(C)ccc1C` (stereo unspecified): the concentration for half-maximal inhibition (IC50) was 13 µM. `Oc1c(C(c2ccco2)N2CCN(C(c3ccccc3)c3ccccc3)CC2)sc2ncnn12` (stereo unspecified): the half-maximal inhibitory concentration (IC50) was 13.3 µM.

For the molecule `Cn1c(-c2ccccc2)cc2c3no[n+]([O-])c3ccc21`, the IC50 is 5.09 µM. As to `CCCCOC(=O)CSc1nnc(-c2ccc(Cl)cc2Cl)o1`, the IC50 was 19.4 µM.
